≈ marks a conversion by molar mass, not a printed value. Calls of active or inactive are those of the source. The rule behind the calls is not given here.
Columns and labels:
rhinovirus A2 [1] = test: (§1) In vitro anti-picornavirus activity against Rhinovirus type-2.; assay type: functional; settings: Rhinovirus A
Summary of the method: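 HeLa (Ohio) monolayers (day-old, 90%) were infected at about 80 pfu/well and adsorbed at least 1 h at 33 °C in 2% CO2. After 3 days at 33 °C they were fixed with formaldehyde and stained with crystal violet.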

Poliovirus 2 [2] = test: In vitro anti-picornavirus activity against Poliovirus type-2.; assay type: functional; settings: Enterovirus C
[3] = Maximum testable level of compound was evaluated; assay type: functional
Summary of the method: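 In the HeLa (Ohio) plaque-overlay system, Me2SO-solubilized compound was twofold serially diluted into the agarose overlay. Uninfected cell controls were run alongside and cells were stained with crystal violet after 3 days. The maximum testable level was taken as the concentration below which no cytotoxic effects were seen.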

Poliovirus 2 [4] = test: In vitro for anti-picornavirus activity against Poliovirus type-2; Not Active.; assay type: functional, organism-based
Summary of the method: (§2)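 Plaque-reduction assay on day-old HeLa (Ohio) monolayers at 90% confluence, infected with polio-2 at ca. 80 pfu/well. Adsorption was at least 1 h at 37 °C in 2% CO2. Cells were then overlaid in duplicate with drug in M-199/calf serum/agarose (Me2SO stock at 10 mg/mL, twofold dilutions) and held 3 days. Plaques were fixed with formaldehyde, stained with crystal violet and counted. MIC is the concentration giving 50% plaque reduction.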

rhinovirus A2 [5] = test: as §1; assay type: functional; settings: Rhinovirus A; remark: listed apart in the source
Summary of the method: (§3)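 HeLa (Ohio) monolayers (day-old, 90%) were infected at about 80 pfu/well and adsorbed at least 1 h at 33 °C in 2% CO2. After 3 days at 33 °C they were fixed with formaldehyde and stained with crystal violet. MIC was the concentration giving 50% fewer plaques.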

Poliovirus 2 [6] = test: Compound tested in vitro for anti-picornavirus activity against Poliovirus type-2; NA=Not Active; assay type: functional, organism-based; summary of the method: as §2
Poliovirus 2 [7] = test: Compound tested in vitro for anti-picornavirus activity against Poliovirus type-2; assay type: functional; settings: Enterovirus C; summary of the method: as §2
rhinovirus A2 [8] = test: In vitro anti-picornavirus activity against Rhinovirus type-2; Not Active.; assay type: functional, organism-based; summary of the method: as §3
Poliovirus 2 [9] = test: Compound tested in vitro for anti-picornavirus activity against Poliovirus type-2; NA=Not Active.; assay type: functional, organism-based; summary of the method: as §2

SMILES	MIC (rhinovirus A2 [1])	MIC (Poliovirus 2 [2])	MTL [3]	MIC (rhinovirus A2 [5])	also measured
Cc1ccc(OCCCCCCCc2cc(C)no2)c(Cl)c1	1.2 µg/mL (≈ 3.73 µM)	0.8 µg/mL (≈ 2.49 µM)	6.2 µg/mL		
CCCOC(=O)c1ccc(OCCCCCCCc2cc(C)no2)cc1	0.07 µg/mL (≈ 0.195 µM)		25 µg/mL		MIC (Poliovirus 2 [4]): inactive
CCc1noc(CC)c1CCCCCCOc1ccccc1C(F)(F)F			6.2 µg/mL	3.1 µg/mL (≈ 8.39 µM)	MIC (Poliovirus 2 [6]): inactive
CCOC(=O)c1ccc(OCCCCCc2cc(C)no2)cc1			12.5 µg/mL	0.015 µg/mL (≈ 0.0473 µM)	MIC (Poliovirus 2 [7]): 0.6 µg/mL (≈ 1.89 µM)
Cc1cc(CCCCCCCOc2ccc(C(C)C)cc2)on1	1 µg/mL (≈ 3.17 µM)	0.04 µg/mL (≈ 0.127 µM)	12.5 µg/mL		
Cc1cc(CCCCCCCOc2ccc(OC(C)C)cc2)on1	0.7 µg/mL (≈ 2.11 µM)	0.1 µg/mL (≈ 0.302 µM)	12.5 µg/mL		
Cc1cc(CCCCCCCOc2ccc(C(=O)OC(C)C)cc2)on1	0.2 µg/mL (≈ 0.556 µM)	0.9 µg/mL (≈ 2.5 µM)	12.5 µg/mL		
CCc1noc(CC)c1CCCCCCOc1ccc(C(=O)O)cc1			3.1 µg/mL		MIC (rhinovirus A2 [8]): inactive; MIC (Poliovirus 2 [6]): inactive
CCc1noc(CC)c1CCCCCCOc1ccc(OC)cc1Br			6 µg/mL	0.4 µg/mL (≈ 0.975 µM)	MIC (Poliovirus 2 [6]): inactive
Cc1cc(CCCCCCCOc2ccc(Cl)cc2)on1	1.5 µg/mL (≈ 4.87 µM)	0.3 µg/mL (≈ 0.975 µM)	3.1 µg/mL		
CCc1noc(CC)c1CCCCCCOc1ccc(OC)cc1C(=O)OC			12 µg/mL		MIC (Poliovirus 2 [7]): 2.9 µg/mL (≈ 7.45 µM); MIC (rhinovirus A2 [8]): inactive
CCc1noc(CC)c1CCCCCCOc1ccc2c(c1)OCO2			6.2 µg/mL		MIC (rhinovirus A2 [8]): inactive; MIC (Poliovirus 2 [6]): inactive
CCc1noc(CC)c1CCCCCCOc1c(OC)cccc1OC			6.2 µg/mL	3.1 µg/mL (≈ 8.58 µM)	MIC (Poliovirus 2 [6]): inactive
CCc1noc(CC)c1CCCCCCOc1ccccc1F			6.2 µg/mL	3.1 µg/mL (≈ 9.71 µM)	MIC (Poliovirus 2 [6]): inactive
CCc1noc(CC)c1CCCCCCOc1ccc(O)cc1			25 µg/mL		MIC (rhinovirus A2 [8]): inactive; MIC (Poliovirus 2 [6]): inactive
CCc1noc(CC)c1CCCCCCOc1ccc(OC)cc1[N+](=O)[O-]	0.3 µg/mL (≈ 0.797 µM)	1.5 µg/mL (≈ 3.98 µM)	6 µg/mL		
COc1ccc(OCCCCCc2cc(C)no2)c(Cl)c1			12.5 µg/mL	0.4 µg/mL (≈ 1.29 µM)	MIC (Poliovirus 2 [7]): 0.2 µg/mL (≈ 0.646 µM)
CCc1noc(CC)c1CCCCCCOc1ccc(OC)cc1C(=O)O			12.5 µg/mL		MIC (rhinovirus A2 [8]): inactive; MIC (Poliovirus 2 [6]): inactive
CCOC(=O)c1ccc(OCCCCCCc2cc(C)no2)cc1			12.5 µg/mL	0.01 µg/mL (≈ 0.0302 µM)	MIC (Poliovirus 2 [7]): 0.8 µg/mL (≈ 2.41 µM)
CCOC(=O)c1ccc(OCCCCCCc2c(CC)noc2CC)cc1			6.2 µg/mL	0.1 µg/mL (≈ 0.268 µM)	MIC (Poliovirus 2 [7]): 0.5 µg/mL (≈ 1.34 µM)
Cc1cc(CCCCCCCOc2ccc([N+](=O)[O-])cc2)on1		1.5 µg/mL (≈ 4.71 µM)	1.6 µg/mL		MIC (rhinovirus A2 [8]): inactive
CCc1noc(CC)c1CCCCCCOc1c(Cl)cccc1Cl			12 µg/mL	1.6 µg/mL (≈ 4.32 µM)	MIC (Poliovirus 2 [7]): 5.9 µg/mL (≈ 15.9 µM)
CCc1noc(CC)c1CCCCCCOc1cccc(I)c1			12.5 µg/mL	6.3 µg/mL (≈ 14.7 µM)	MIC (Poliovirus 2 [6]): inactive
CCc1noc(CC)c1CCCCCCOc1ccc(OC)cc1			6.2 µg/mL	3.1 µg/mL (≈ 9.35 µM)	MIC (Poliovirus 2 [6]): inactive

SMILES	MIC (rhinovirus A2 [1])	MIC (Poliovirus 2 [2])	MTL [3]	MIC (rhinovirus A2 [5])	also measured
CCOC(=O)c1ccc(OCCCCCCCc2cc(C)no2)cc1	0.025 µg/mL (≈ 0.0724 µM)	0.8 µg/mL (≈ 2.32 µM)	2.5 µg/mL		
COC(=O)c1ccc(OCCCCCCCc2cc(C)no2)cc1	3 µg/mL (≈ 9.05 µM)	0.4 µg/mL (≈ 1.21 µM)	6.2 µg/mL		
COc1ccc(OCCCCCCCc2cc(C)no2)c([N+](=O)[O-])c1	0.3 µg/mL (≈ 0.861 µM)	0.2 µg/mL (≈ 0.574 µM)	3.1 µg/mL		
COc1ccc(OCCCCCCc2cc(C)no2)c(Cl)c1			12.5 µg/mL	0.8 µg/mL (≈ 2.47 µM)	MIC (Poliovirus 2 [7]): 0.3 µg/mL (≈ 0.926 µM)
CCOC(=O)c1ccc(OCCCCCCCCc2cc(C)no2)cc1	0.05 µg/mL (≈ 0.139 µM)		12.5 µg/mL		MIC (Poliovirus 2 [4]): inactive
CC(=O)c1ccc(OCCCCCCCc2cc(C)no2)cc1	1.6 µg/mL (≈ 5.07 µM)	0.01 µg/mL (≈ 0.0317 µM)	12.5 µg/mL		
CCc1noc(CC)c1CCCCCCOc1ccc(SC)cc1			12.5 µg/mL		MIC (Poliovirus 2 [7]): 0.6 µg/mL (≈ 1.73 µM); MIC (rhinovirus A2 [8]): inactive
CCc1noc(CC)c1CCCCCCOc1ccc(F)cc1Cl			12.5 µg/mL	3.1 µg/mL (≈ 8.76 µM)	MIC (Poliovirus 2 [6]): inactive
COc1ccc(OCCCCCCCCc2cc(C)no2)c(Cl)c1	0.16 µg/mL (≈ 0.455 µM)	0.65 µg/mL (≈ 1.85 µM)	12.5 µg/mL		
CCc1noc(CC)c1CCCCCCOc1ccc(C(=O)OC)cc1Cl			1.6 µg/mL	0.4 µg/mL (≈ 1.02 µM)	MIC (Poliovirus 2 [7]): 0.61 µg/mL (≈ 1.55 µM)
CCOC(=O)c1ccc(OCCCCCCCCc2c(CC)noc2CC)cc1	0.4 µg/mL (≈ 0.996 µM)		12.5 µg/mL		MIC (Poliovirus 2 [4]): inactive
CCc1noc(CC)c1CCCCCCOc1ccc(OC)cc1Cl			12 µg/mL	0.8 µg/mL (≈ 2.19 µM)	MIC (Poliovirus 2 [9]): inactive
Cc1cc(CCCCCCCOc2ccc(C(N)=O)cc2)on1			12.5 µg/mL		MIC (Poliovirus 2 [4]): inactive; MIC (rhinovirus A2 [8]): inactive
CCOC(=O)c1ccc(OCCCCc2cc(C)no2)cc1			6.2 µg/mL	3.1 µg/mL (≈ 10.2 µM)	MIC (Poliovirus 2 [6]): inactive
CCOC(=O)c1cccc(OCCCCCCCc2cc(C)no2)c1	1.6 µg/mL (≈ 4.63 µM)		12.5 µg/mL		MIC (Poliovirus 2 [4]): inactive
CCC(=O)c1ccc(OCCCCCCCc2cc(C)no2)cc1	1.7 µg/mL (≈ 5.16 µM)	0.4 µg/mL (≈ 1.21 µM)	6.2 µg/mL		
Cc1cc(CCCCCCCOc2ccc(C(=O)N(C)C)cc2)on1		2.5 µg/mL (≈ 7.26 µM)	3.1 µg/mL		MIC (rhinovirus A2 [8]): inactive
Cc1cc(CCCCCCCOc2ccccc2)on1	1.2 µg/mL (≈ 4.39 µM)	1.7 µg/mL (≈ 6.22 µM)	6.2 µg/mL		
Cc1cc(CCCCCCCOc2ccc(OCc3ccccc3)cc2)on1			12.5 µg/mL		MIC (rhinovirus A2 [8]): inactive
Cc1cc(CCCCCCCOc2ccc(C(=O)OC(C)(C)C)cc2)on1	6.2 µg/mL (≈ 16.6 µM)	1.2 µg/mL (≈ 3.21 µM)	2.5 µg/mL		
CCc1noc(CC)c1CCCCCCOc1ccc(C(=O)OC)cc1Br			12.5 µg/mL	0.4 µg/mL (≈ 0.912 µM)	MIC (Poliovirus 2 [7]): 2.2 µg/mL (≈ 5.02 µM)
CCOC(=O)c1ccc(OCCCCCCCc2c(CC)noc2CC)cc1	0.05 µg/mL (≈ 0.129 µM)	0.4 µg/mL (≈ 1.03 µM)	12 µg/mL		
CCc1noc(CC)c1CCCCCCOc1ccc(Br)cc1			6 µg/mL		MIC (rhinovirus A2 [8]): inactive; MIC (Poliovirus 2 [6]): inactive
Cc1cc(CCCCCCCOc2ccc(C(=O)NN)cc2)on1	0.64 µg/mL (≈ 1.93 µM)		12.5 µg/mL		MIC (Poliovirus 2 [4]): inactive

Reference: ChEMBL document CHEMBL1123011, “Isoxazoles with antipicornavirus activity” (1985)
